Test results from ChEMBL document CHEMBL2390926, “Identification of novel FLT3 kinase inhibitors” (Eur J Med Chem, 2013).
Active and inactive are the calls of the source. The rule behind the calls is not given here.

How the values were obtained:
[1] = target: Tyrosine-protein kinase Yes (Homo sapiens) (UniProt P07947); experiment: Inhibition of YES (unknown origin) transfected in mouse Ba/F3 cells at 1 uM after 24 hrs; assay type: cell-based; settings: BaF3
[2] = target: T1, Non-receptor tyrosine-protein kinase TNK1 (Homo sapiens) (UniProt Q13470); experiment: Inhibition of TNK1 (unknown origin) transfected in mouse Ba/F3 cells at 1 uM after 24 hrs; assay type: cell-based; settings: BaF3
T1 sequence (whole entry): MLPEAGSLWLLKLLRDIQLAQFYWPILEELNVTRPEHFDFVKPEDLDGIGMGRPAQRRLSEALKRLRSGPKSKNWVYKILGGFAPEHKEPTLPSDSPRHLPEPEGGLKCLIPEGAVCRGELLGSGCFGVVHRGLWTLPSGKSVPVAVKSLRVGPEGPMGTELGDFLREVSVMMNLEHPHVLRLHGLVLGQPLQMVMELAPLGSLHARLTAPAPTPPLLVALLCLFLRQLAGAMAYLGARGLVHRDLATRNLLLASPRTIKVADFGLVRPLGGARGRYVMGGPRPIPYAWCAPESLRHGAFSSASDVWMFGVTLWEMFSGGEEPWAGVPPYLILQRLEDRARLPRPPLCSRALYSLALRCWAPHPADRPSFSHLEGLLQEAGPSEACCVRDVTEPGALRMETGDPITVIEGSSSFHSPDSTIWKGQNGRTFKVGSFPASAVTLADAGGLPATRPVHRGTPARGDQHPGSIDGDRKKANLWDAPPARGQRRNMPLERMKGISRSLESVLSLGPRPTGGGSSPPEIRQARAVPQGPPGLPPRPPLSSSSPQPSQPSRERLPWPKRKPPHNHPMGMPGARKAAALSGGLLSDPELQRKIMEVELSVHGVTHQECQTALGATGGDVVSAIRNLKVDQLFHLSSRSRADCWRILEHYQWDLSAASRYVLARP

[3] = target: Proto-oncogene tyrosine-protein kinase ROS (Homo sapiens) (UniProt P08922); experiment: Inhibition of ROS1 (unknown origin) transfected in mouse Ba/F3 cells at 1 uM after 24 hrs; assay type: cell-based; settings: BaF3
Chain of Proto-oncogene tyrosine-protein kinase ROS (Homo sapiens) (P08922 whole entry): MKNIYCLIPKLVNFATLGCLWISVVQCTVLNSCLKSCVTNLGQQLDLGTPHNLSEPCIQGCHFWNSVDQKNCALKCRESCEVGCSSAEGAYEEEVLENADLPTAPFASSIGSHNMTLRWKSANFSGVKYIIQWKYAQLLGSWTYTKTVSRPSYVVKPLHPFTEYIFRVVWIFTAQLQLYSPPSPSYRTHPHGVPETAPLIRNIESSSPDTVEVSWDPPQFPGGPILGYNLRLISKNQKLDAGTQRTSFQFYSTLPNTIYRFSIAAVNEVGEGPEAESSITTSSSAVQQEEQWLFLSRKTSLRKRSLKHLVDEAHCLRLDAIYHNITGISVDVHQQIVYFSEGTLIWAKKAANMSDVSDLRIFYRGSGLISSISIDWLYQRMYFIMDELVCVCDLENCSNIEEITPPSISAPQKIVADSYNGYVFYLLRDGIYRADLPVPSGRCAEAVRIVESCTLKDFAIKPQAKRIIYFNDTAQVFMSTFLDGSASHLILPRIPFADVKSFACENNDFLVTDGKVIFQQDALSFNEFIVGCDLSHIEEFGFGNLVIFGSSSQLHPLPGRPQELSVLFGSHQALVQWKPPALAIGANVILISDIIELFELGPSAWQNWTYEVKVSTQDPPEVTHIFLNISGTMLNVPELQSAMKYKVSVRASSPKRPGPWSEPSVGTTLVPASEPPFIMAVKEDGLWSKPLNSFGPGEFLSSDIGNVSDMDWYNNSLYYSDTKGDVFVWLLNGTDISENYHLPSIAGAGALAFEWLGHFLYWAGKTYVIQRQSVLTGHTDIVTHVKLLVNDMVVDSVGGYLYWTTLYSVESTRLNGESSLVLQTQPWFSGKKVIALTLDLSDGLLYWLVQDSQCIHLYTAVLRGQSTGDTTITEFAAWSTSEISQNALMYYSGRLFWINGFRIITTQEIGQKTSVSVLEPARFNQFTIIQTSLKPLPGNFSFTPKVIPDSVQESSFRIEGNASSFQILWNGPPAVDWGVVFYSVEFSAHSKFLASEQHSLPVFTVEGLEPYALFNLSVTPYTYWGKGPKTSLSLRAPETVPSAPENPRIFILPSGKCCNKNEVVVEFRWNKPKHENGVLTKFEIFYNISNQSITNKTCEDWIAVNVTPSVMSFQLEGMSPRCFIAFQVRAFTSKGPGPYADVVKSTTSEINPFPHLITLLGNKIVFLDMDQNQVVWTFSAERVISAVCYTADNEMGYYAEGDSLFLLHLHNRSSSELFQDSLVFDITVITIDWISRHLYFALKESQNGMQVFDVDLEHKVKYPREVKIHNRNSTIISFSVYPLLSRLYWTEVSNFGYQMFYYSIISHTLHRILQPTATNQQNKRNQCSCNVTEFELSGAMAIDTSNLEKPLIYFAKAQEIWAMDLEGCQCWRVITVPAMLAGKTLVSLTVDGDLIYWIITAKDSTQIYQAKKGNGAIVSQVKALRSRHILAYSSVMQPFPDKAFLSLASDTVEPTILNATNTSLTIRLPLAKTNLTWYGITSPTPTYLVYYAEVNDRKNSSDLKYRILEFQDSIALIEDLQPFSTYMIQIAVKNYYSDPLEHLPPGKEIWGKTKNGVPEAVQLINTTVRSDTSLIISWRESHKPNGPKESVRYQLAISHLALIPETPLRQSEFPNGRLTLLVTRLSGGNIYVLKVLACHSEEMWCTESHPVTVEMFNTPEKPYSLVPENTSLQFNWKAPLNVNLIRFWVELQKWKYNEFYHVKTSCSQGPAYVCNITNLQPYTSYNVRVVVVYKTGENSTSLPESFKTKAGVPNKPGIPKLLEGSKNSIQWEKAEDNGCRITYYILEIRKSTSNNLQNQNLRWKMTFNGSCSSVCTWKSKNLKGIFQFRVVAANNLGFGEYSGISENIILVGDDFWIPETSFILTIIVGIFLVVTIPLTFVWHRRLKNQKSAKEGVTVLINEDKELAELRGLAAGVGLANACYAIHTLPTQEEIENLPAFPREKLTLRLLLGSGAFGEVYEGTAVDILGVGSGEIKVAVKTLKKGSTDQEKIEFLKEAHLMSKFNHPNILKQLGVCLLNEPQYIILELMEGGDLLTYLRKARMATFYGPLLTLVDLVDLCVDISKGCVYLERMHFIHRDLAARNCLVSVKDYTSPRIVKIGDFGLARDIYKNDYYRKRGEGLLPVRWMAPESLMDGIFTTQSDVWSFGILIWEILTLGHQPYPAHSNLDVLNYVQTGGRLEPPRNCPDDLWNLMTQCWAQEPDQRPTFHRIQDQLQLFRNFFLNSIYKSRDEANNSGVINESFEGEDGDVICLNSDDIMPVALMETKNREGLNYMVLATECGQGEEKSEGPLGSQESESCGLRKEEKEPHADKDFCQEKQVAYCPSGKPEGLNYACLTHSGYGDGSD

[4] = target: Leukocyte tyrosine kinase receptor (Homo sapiens) (UniProt P29376); experiment: Inhibition of LTK (unknown origin) transfected in mouse Ba/F3 cells at 1 uM after 24 hrs; assay type: cell-based; settings: BaF3
Chain of Leukocyte tyrosine kinase receptor (Homo sapiens) (P29376 whole entry): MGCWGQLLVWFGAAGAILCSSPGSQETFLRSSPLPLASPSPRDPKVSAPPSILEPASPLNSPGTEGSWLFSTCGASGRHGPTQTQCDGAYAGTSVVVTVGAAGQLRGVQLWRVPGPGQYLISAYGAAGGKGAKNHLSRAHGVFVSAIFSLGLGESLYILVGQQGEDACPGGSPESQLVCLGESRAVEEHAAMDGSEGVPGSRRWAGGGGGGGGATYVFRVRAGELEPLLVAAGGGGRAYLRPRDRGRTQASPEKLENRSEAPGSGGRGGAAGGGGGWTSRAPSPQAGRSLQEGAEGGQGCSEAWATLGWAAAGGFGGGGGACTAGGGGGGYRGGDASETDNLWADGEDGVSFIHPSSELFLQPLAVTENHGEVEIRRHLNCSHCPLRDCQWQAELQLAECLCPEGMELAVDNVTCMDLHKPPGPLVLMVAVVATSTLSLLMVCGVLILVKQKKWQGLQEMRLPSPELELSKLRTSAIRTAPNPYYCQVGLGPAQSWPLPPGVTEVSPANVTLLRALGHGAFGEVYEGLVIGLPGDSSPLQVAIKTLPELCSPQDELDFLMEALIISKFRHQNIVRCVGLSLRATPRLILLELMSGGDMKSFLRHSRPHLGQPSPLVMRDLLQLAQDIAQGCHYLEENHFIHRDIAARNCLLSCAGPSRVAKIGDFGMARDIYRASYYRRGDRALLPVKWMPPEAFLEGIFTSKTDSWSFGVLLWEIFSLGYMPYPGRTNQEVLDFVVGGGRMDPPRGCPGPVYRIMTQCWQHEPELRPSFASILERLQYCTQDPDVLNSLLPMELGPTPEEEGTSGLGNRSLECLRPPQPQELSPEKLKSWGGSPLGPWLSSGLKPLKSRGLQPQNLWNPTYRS
Procedure, shortened: (§1)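 Kinase specificity panel: each Ba/F3 line transformed with one of 24 tyrosine kinases depends on that kinase to grow. Cells were given compound at 1 or 5 µM for 24 h, with DMSO as comparator. Percentage growth was read by ATP-lite luminescence and reported as mean ± SEM.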

[5] = target: Tyrosine-protein kinase HCK (Homo sapiens) (UniProt P08631); experiment: Inhibition of HCK (unknown origin) transfected in mouse Ba/F3 cells at 1 uM after 24 hrs; assay type: cell-based; settings: BaF3; procedure, shortened: as §1
Chain of Tyrosine-protein kinase HCK (Homo sapiens) (P08631 2-526 limits assumed): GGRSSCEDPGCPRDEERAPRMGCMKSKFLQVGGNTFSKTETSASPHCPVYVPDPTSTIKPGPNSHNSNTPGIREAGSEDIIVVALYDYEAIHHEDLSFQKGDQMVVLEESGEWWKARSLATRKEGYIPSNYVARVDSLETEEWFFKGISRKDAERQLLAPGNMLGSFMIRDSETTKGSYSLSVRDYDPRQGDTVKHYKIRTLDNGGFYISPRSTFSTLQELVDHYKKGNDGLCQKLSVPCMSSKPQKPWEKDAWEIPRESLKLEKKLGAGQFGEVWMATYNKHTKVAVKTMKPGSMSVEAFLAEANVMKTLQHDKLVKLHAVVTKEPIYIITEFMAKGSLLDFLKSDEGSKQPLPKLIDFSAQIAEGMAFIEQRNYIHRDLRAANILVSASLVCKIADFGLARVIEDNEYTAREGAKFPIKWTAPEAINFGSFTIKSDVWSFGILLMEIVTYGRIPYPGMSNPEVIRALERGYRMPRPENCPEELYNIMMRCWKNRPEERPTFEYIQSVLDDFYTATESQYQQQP

[6] = target: Ephrin type-A receptor 2 (Homo sapiens) (UniProt P29317); experiment: Inhibition of EPHA2 (unknown origin) transfected in mouse Ba/F3 cells at 1 uM after 24 hrs; assay type: cell-based; settings: BaF3; procedure, shortened: as §1
[7] = target: T2, Ephrin type-A receptor 1 (Homo sapiens) (UniProt P21709); experiment: Inhibition of EPHA1 (unknown origin) transfected in mouse Ba/F3 cells at 1 uM after 24 hrs; assay type: cell-based; settings: BaF3; procedure, shortened: as §1
T2 sequence (whole entry): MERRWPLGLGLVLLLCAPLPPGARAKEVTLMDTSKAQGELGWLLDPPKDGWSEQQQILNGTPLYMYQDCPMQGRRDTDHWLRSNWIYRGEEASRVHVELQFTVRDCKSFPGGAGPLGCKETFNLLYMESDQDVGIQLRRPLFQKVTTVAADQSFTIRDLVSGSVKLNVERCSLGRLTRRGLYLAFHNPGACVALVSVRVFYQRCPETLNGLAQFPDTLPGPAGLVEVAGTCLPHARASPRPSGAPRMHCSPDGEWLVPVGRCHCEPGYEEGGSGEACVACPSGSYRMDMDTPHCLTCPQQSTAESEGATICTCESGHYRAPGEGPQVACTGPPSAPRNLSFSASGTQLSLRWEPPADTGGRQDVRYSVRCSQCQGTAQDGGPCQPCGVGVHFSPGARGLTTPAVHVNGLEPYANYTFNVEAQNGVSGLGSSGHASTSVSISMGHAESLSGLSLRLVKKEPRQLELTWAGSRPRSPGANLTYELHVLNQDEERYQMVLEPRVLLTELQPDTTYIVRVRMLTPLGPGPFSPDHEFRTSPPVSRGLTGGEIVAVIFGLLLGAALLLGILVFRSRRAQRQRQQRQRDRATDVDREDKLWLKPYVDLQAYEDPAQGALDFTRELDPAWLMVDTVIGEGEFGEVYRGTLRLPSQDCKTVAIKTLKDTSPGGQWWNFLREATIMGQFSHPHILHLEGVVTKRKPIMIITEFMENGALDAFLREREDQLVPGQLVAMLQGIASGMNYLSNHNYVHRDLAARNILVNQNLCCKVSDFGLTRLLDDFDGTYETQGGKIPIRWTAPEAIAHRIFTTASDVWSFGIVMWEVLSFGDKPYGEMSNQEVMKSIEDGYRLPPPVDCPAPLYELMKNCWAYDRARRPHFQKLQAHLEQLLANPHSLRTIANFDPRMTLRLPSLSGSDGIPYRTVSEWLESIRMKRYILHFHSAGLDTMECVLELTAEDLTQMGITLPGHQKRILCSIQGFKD

EOL1 = experiment: Cytotoxicity against human EOL-1 cells after 72 hrs by plate reader analysis; assay type: functional, cell-based; settings: EOL1, 72 h
[8] = Cytotoxicity against mouse BA/F3 cells transfected with FLT3-ITD after 24 hrs by plate reader analysis in presence of IL3; settings: BaF3, 24 h

Chain of Tyrosine-protein kinase Yes (Homo sapiens) (P07947 2-543 limits assumed): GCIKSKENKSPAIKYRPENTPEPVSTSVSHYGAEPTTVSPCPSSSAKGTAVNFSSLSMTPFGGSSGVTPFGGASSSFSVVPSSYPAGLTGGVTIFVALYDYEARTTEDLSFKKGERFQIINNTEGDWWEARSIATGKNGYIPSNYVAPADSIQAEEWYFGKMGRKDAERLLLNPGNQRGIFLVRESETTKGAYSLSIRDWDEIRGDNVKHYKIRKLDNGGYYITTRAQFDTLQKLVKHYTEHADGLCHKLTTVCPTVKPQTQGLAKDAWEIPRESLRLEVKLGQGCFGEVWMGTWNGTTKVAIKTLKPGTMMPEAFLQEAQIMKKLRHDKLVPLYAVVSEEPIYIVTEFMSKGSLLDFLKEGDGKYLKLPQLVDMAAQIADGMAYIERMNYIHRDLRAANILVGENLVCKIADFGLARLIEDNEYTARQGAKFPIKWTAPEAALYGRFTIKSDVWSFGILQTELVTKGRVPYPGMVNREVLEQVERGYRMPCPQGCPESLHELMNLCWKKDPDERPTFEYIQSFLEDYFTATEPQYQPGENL

Row | SMILES | inhibition [1] | inhibition [2] | inhibition [3] | inhibition [4] | inhibition [5] | inhibition [6] | inhibition [7] | EC50 (EOL1) [µM] | EC50 [8] [µM]
1 | Fc1ccc(-c2n[nH]cc2-c2ccncc2)cc1Cl |  |  |  |  |  |  |  | 0.382 | 16
2 | Cc1ccc(-n2cnc3cc(Nc4nnc(C)c5ccccc45)ccc32)cc1 |  |  |  |  |  |  |  | 0.889 | 19

More lines, main results first:

Row | inhibition [1] | inhibition [2] | inhibition [3] | inhibition [4] | inhibition [5] | inhibition [6] | inhibition [7] | SMILES | EC50 (EOL1) [µM] | EC50 [8] [µM]
3 | inactive | inactive | inactive | inactive | inactive | inactive | inactive | Cc1cccc(C(=O)Nc2cc(-c3ccc(F)cc3)n[nH]2)c1 | 0.202 | 21
4 | inactive | inactive | inactive | inactive | inactive | inactive | inactive | Cc1ccc(-c2cc(NC(=O)c3ccc(F)cc3)[nH]n2)cc1 | 0.502 | 23
5 | inactive | inactive | inactive | inactive | inactive | inactive | inactive | COc1ccc(C(=O)Nc2cc(-c3ccccc3)[nH]n2)cc1 | 0.066 | 18
